Calls of active or inactive are those of the source. No cut-off for these calls is given here.
Tests used:
[1] = target: Eukaryotic translation initiation factor 2-alpha kinase 1 (Homo sapiens) (UniProt Q9BQI3); test: Activation of HRI in human CRL-2813-pBISA-DL(ATF-4) reporter cells assessed as concentration required to obtain F-luciferase expression/R-luciferase expression ratio 3
Outline: (§1)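 Stably transfected CRL-2813-pBISA-DL(ATF-4) reporter cells treated with compounds in dose-response; firefly and renilla luciferases read by dual glow luciferase kit. Activity = firefly/renilla (F/R) ratio normalized to DMSO-treated wells (set at 1). Triplicate points fitted to logistic sigmoidal model by nonlinear least squares; C3X = concentration giving F/R = 3, Emax = maximal F/R.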

[2] = target: Eukaryotic translation initiation factor 2-alpha kinase 1 (Homo sapiens) (UniProt Q9BQI3); test: Activation of HRI in human CRL2813 cells assessed as reduction in cyclin D1 mRNA expression at 7.5 to 15 uM after 6 hrs by RT-PCR analysis; type: cell-based
Outline: (§2)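 CRL-2813 cells incubated with 7.5 or 15 μM compound for 6 h; CHOP and cyclin D1 mRNA measured by real-time PCR. Each run in triplicate, mean of three independent experiments ±S.E.M.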

[3] = target: Eukaryotic translation initiation factor 2-alpha kinase 1 (Homo sapiens) (UniProt Q9BQI3); test: Activation of HRI in human CRL2813 cells assessed as increase in CHOP mRNA expression at 7.5 to 15 uM after 6 hrs by RT-PCR analysis; type: cell-based; outline: as §2
[4] = target: Eukaryotic translation initiation factor 2-alpha kinase 1 (Homo sapiens) (UniProt Q9BQI3); test: Activation of HRI in human CRL2813 cells assessed as eIF2alpha phosphorylation after 6 hrs by Western blotting analysis; type: cell-based
Outline: (§3)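 CRL-2813 melanoma cells grown in serum-containing medium without antibiotics to 70% confluence, treated 6 h (10 μM for CHOP/cyclin D1), lysed in M-PER on ice 30 min, protein by BCA. Equal protein on SDS-PAGE, probed with anti-pS51-eIF2α rabbit mAb, anti-total eIF2α mouse mAb, anti-CHOP, anti-cyclin D1, anti-actin. Three independent experiments.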

[5] = Antiproliferative activity against human CRL2813 cells after 5 days by SRB assay in presence of non-targeting siRNA; type: functional, cell-based; conditions: CRL2813, 120 h
[6] = target: Eukaryotic translation initiation factor 2-alpha kinase 1 (Homo sapiens) (UniProt Q9BQI3); test: Activation of HRI in human CRL-2813-pBISA-DL(ATF-4) reporter cells assessed as eIF2alpha phosphorylation after 10 hrs by dual-luciferase reporter gene assay in presence of siRNA relative to control
Outline: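 CRL-2813-pBISA-DL(ATF-4) reporter cells transiently transfected (Lipofectamine 2000) with HRI-targeting or non-targeting siRNA for 48 h, then treated with compounds or DMSO for 10 h. Firefly/renilla ratio by dual luciferase assay, normalized to vehicle. Triplicate, three independent experiments; mean±S.E.M.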

[7] = tested on: MCF7; test: Antiproliferative activity against human MCF7 cells after 5 days by SRB assay in presence of HRI-targeting siRNA; type: functional, cell-based; conditions: MCF7, 120 h
[8] = Ratio of IC50 for human CRL2813 cells after 3 days by SRB assay in presence of HRI-targeting siRNA to IC50 for human CRL2813 cells after 3 days by SRB assay in presence of non-targeting siRNA
[9] = target: Eukaryotic translation initiation factor 2-alpha kinase 1 (Homo sapiens) (UniProt Q9BQI3); test: Activation of HRI in human CRL2813 cells assessed as reduction in cyclin D1 protein expression at 10 uM after 6 hrs by Western blotting analysis; type: cell-based; outline: as §3
[10] = target: Eukaryotic translation initiation factor 2-alpha kinase 1 (Homo sapiens) (UniProt Q9BQI3); test: Activation of HRI in human CRL2813 cells assessed as increase in CHOP protein expression at 10 uM after 6 hrs by Western blotting analysis; type: cell-based; outline: as §3
[11] = tested on: MCF7; test: Antiproliferative activity against human MCF7 cells after 5 days by SRB assay in presence of non-targeting siRNA; type: functional, cell-based; conditions: MCF7, 120 h
[12] = Antiproliferative activity against human CRL2813 cells after 5 days by SRB assay in presence of HRI-targeting siRNA; type: functional, cell-based; conditions: CRL2813, 120 h
[13] = target: Eukaryotic translation initiation factor 2-alpha kinase 1 (Homo sapiens) (UniProt Q9BQI3); test: Activation of HRI in human CRL-2813-pBISA-DL(ATF-4) reporter cells assessed as reduction of ternary complex at 30 uM by dual-luciferase reporter gene assay relative to control; outline: as §1
[14] = Cytotoxicity against human CRL2813 cells after 5 days by SRB assay; type: functional, cell-based; conditions: CRL2813, 120 h
Outline: (§4)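 CRL-2813 melanoma or NIH/3T3 fibroblasts seeded in 96-well plates, exposed 5 days to 0.5–20 μM compound; fixed in cold 10% TCA, bound sulforhodamine B measured. % growth = 100×(T−T0)/(C−T0). IC50 derived; triplicate, three independent experiments.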

[15] = Antiproliferative activity against human CRL2813 cells after 3 days by SRB assay in presence of non-targeting siRNA; type: functional, cell-based; conditions: CRL2813, 72 h
Outline: (§5)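 CRL-2813 cells transiently transfected (Lipofectamine 2000) with HRI-targeting or non-targeting siRNA, then treated with compound dose range; proliferation by SRB after 3 days. IC50 calculated per siRNA condition; ratio is HRI-siRNA over non-targeting IC50. Triplicate, three independent experiments; mean±S.E.M.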

[16] = Antiproliferative activity against human CRL2813 cells after 3 days by SRB assay in presence of HRI-targeting siRNA; type: functional, cell-based; conditions: CRL2813, 72 h; outline: as §5
[17] = target: Eukaryotic translation initiation factor 2-alpha kinase 1 (Homo sapiens) (UniProt Q9BQI3); test: Activation of HRI in human CRL-2813-pBISA-DL(ATF-4) reporter cells assessed as eIF2alpha phosphorylation after 8 to 32 hrs by dual-luciferase reporter gene assay
Outline: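 Reporter CRL-2813-pBISA-DL(ATF-4) cells incubated with compounds for 8, 16 or 32 h. Firefly/renilla luciferase ratio measured by dual luciferase assay and normalized to vehicle-treated cells.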

[18] = Ratio of IC50 for human CRL2813 cells after 3 days by SRB assay in presence of HRI-targeting siRNA to IC50 for human CRL2813 cells after 3 days by SRB assay in presence of non-targeting siRNA; type: functional; outline: as §5
[19] = tested on: NIH3T3; test: Cytotoxicity against mouse NIH/3T3 cells after 5 days by SRB assay; type: cell-based; conditions: NIH3T3, 120 h; outline: as §4
[20] = Selectivity ratio of IC50 for mouse NIH/3T3 cells to IC50 for human CRL2813 cells; type: ADME, cell-based; conditions: NIH/3T3 cells and CRL2813 cells, read-out: Ratio IC50

Sequence of Eukaryotic translation initiation factor 2-alpha kinase 1 (Homo sapiens) (Q9BQI3 whole entry): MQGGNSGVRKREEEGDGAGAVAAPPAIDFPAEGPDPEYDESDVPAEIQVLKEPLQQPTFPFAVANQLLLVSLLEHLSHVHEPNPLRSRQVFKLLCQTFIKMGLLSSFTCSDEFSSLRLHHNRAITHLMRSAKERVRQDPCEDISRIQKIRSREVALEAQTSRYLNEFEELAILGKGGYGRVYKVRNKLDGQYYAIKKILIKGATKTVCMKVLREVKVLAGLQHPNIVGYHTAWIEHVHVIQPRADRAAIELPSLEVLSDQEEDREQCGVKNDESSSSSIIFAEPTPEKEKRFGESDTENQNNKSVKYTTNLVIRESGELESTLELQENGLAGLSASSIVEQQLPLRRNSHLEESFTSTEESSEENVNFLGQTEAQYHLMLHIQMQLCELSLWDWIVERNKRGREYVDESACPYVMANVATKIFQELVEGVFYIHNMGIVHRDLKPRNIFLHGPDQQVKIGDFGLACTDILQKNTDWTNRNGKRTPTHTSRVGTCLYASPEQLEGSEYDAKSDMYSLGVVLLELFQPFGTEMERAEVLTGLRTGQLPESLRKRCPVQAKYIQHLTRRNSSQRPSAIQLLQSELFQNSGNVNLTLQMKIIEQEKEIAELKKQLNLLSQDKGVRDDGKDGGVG

| Activity [1] [µM] | Activity [2] | Activity [3] | Activity [4] | Activity [6] | IC50 [7] [µM] | Activity [9] | Activity [10] | IC50 [11] [µM] | Ratio [13] | Activity [17] | SMILES | IC50 [5] [µM] | Ratio IC50 [8] | IC50 [12] [µM] | IC50 [14] [µM] | IC50 [15] [µM] | IC50 [16] [µM] | Ratio IC50 [18] | IC50 [19] [µM] | selectivity ratio [20] |
| --- | --- | --- | --- | --- | --- | --- | --- | --- | --- | --- | --- | --- | --- | --- | --- | --- | --- | --- | --- | --- |
| 6.7 | Active | Active | Active | inactive | > 30 | Active | Active | 9.8 | 9 | – | O=C(Nc1ccc([N+](=O)[O-])cc1)N[C@H]1CC[C@H](Oc2ccc(F)cc2)CC1 | 5.2 | 1.7 | 12.2 | 2.3 | – | – | – | – | – |
| 4.5 | Active | Active | Active | inactive | > 30 | Active | Active | 11.3 | 11.8 | – | O=C(Nc1cccc(C(F)(F)F)c1)N[C@H]1CC[C@@H](Oc2ccc(F)cc2)CC1 | 6 | 1.7 | 10.4 | 2.6 | 6 | 10.4 | – | – | – |
| 3.2 | – | – | – | – | – | – | – | – | 7.98 | Active | O=C(Nc1cccc(C(F)(F)F)c1)N[C@H]1CC[C@H](Oc2ccccc2F)CC1 | – | – | – | 2.45 | 2.8 | 21.9 | 7 | – | – |
| 1.6 | Active | Active | Active | inactive | 29.5 | Active | Active | 8.4 | 14 | – | O=C(Nc1ccc(C(F)(F)F)cc1)N[C@H]1CC[C@H](Oc2ccc(F)cc2)CC1 | 3.1 | 1.7 | 6.5 | 2.8 | – | – | – | – | – |
| 2.6 | – | – | – | – | – | – | – | – | 7.23 | Active | O=C(Nc1cccc(C(F)(F)F)c1)N[C@H]1CC[C@H](Oc2cccc(F)c2)CC1 | – | – | – | 2.4 | 4.3 | 29.9 | 7 | – | – |
| 0.7 | Active | Active | Active | inactive | 30 | Active | Active | 9.2 | 15.3 | – | O=C(Nc1ccc(OC(F)(F)F)cc1)N[C@H]1CC[C@H](Oc2ccc(F)cc2)CC1 | 3.3 | 1.7 | 7.4 | 2.7 | – | – | – | 13.6 | 5 |
